According to ChEMBL document CHEMBL2046374, “Synthesis and biological evaluation of vinyl ether-containing azole derivatives as inhibitors of Trichophyton rubrum” (2012):
In brackets after ≈: the same amount, converted by molar mass.

System: Trichophyton rubrum
Assay: Antifungal activity against Trichophyton rubrum incubated at 35 degC for 72 hrs by NCCLS based microbroth dilution method
Type: functional
Outline: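 Broth microdilution in 96-well plates per NCCLS; compounds dissolved in DMSO, serially diluted in growth medium, inoculated, incubated at 35 °C, read at 72 h for T. rubrum. MIC80 taken as first well with ~80% growth reduction versus drug-free well. Fluconazole, itraconazole, voriconazole, omoconazole and amphotericin B as positive controls. Tests run three times; mean of replicates reported.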

With `C/C(=C(/OCCOc1ccc(Cl)cc1)c1ccc(F)cc1F)n1cncn1.O=[N+]([O-])O` as the compound, how does the MIC80 read?
The MIC80 was 0.2 µg/mL.

Which MIC80 does the source give for `C/C(=C(/OCCCCOc1c(Cl)cc(Cl)cc1Cl)c1ccc(F)cc1F)n1cncn1.O=[N+]([O-])O` here?
Its MIC80 is over 20 µg/mL.

Which MIC80 does the source give for `C/C(=C(/OCCCCCOc1ccc(Cl)cc1)c1ccc(F)cc1F)n1cncn1.O=[N+]([O-])O` here?
The MIC80 was 0.25 µg/mL.

How did the MIC80 turn out when `C/C(=C(/OCCOc1ccc(Cl)cc1)c1ccc(Cl)cc1Cl)n1ccnc1` [OMOCONAZOLE] was run?
Its MIC80 is 0.1 µg/mL (≈ 0.236 µM).

How did the MIC80 turn out when `C/C(=C(/OCCCCOc1ccc(Br)cc1)c1ccc(F)cc1F)n1cncn1.O=[N+]([O-])O` was run?
Its MIC80 is 0.05 µg/mL.

For `C/C(=C(/OCCCCCCOc1ccc(Cl)cc1)c1ccc(F)cc1F)n1cncn1.O=[N+]([O-])O`, which MIC80 is on record?
Its MIC80 is 2.5 µg/mL.

How did the MIC80 turn out when `CCC(C)n1ncn(-c2ccc(N3CCN(c4ccc(OCC5COC(Cn6cncn6)(c6ccc(Cl)cc6Cl)O5)cc4)CC3)cc2)c1=O` (stereo not given) [ITRACONAZOLE] was run?
Its MIC80 is 0.125 µg/mL (≈ 0.177 µM).

For `C[C@@H]1[C@H](O)[C@@H](C)/C=C/C=C/C=C/C=C/C=C/C=C/C=C/[C@H](O[C@@H]2O[C@H](C)[C@@H](O)[C@H](N)[C@@H]2O)C[C@@H]2O[C@](O)(C[C@@H](O)C[C@@H](O)[C@H](O)CC[C@@H](O)C[C@@H](O)CC(=O)O[C@H]1C)C[C@H](O)[C@H]2C(=O)O` [AMPHOTERICIN B], which MIC80 is on record?
The MIC80 was 2 µg/mL (≈ 2.16 µM).

How did the MIC80 turn out when `OC(Cn1cncn1)(Cn1cncn1)c1ccc(F)cc1F` [FLUCONAZOLE] was run?
Its MIC80 is 4 µg/mL (≈ 13.1 µM).

With `C/C(=C(/OCCCCOc1ccccc1Cl)c1ccc(F)cc1F)n1cncn1.O=[N+]([O-])O` as the compound, how does the MIC80 read?
The MIC80 was 0.1 µg/mL.

For `C/C(=C(/OCCCOc1ccc(Cl)cc1)c1ccc(F)cc1F)n1cncn1.O=[N+]([O-])O`, which MIC80 is on record?
The MIC80 was 0.125 µg/mL.

How did the MIC80 turn out when `C/C(=C(/OCCCOc1ccc(Br)cc1)c1ccc(F)cc1F)n1cncn1.O=[N+]([O-])O` was run?
The MIC80 was 0.25 µg/mL.

`C/C(=C(/OCCCCOc1cccc(Cl)c1)c1ccc(F)cc1F)n1cncn1.O=[N+]([O-])O` was tested. Which MIC80 did it give?
The MIC80 was 0.025 µg/mL.

With `C/C(=C(/OCCCCOc1ccc(C)cc1)c1ccc(F)cc1F)n1cncn1.O=[N+]([O-])O` as the compound, how does the MIC80 read?
The MIC80 was 0.2 µg/mL.

With `C[C@@H](c1ncncc1F)[C@](O)(Cn1cncn1)c1ccc(F)cc1F` [VORICONAZOLE] as the compound, how does the MIC80 read?
Its MIC80 is 0.0625 µg/mL (≈ 0.179 µM).

`C/C(=C(/OCCCCOc1ccc(F)cc1)c1ccc(F)cc1F)n1cncn1.O=[N+]([O-])O` was tested. Which MIC80 did it give?
Its MIC80 is 0.025 µg/mL.

Which MIC80 does the source give for `C/C(=C(/OCCCCOc1ccc(Cl)cc1Cl)c1ccc(F)cc1F)n1cncn1.O=[N+]([O-])O` here?
The MIC80 was 2 µg/mL.

How did the MIC80 turn out when `C/C(=C(/OCCCOc1ccc(F)cc1)c1ccc(F)cc1F)n1cncn1.O=[N+]([O-])O` was run?
The MIC80 was 0.1 µg/mL.

For `C/C(=C(/OCCCCOc1ccc(Cl)cc1)c1ccc(F)cc1F)n1cncn1.O=[N+]([O-])O`, which MIC80 is on record?
Its MIC80 is 0.0625 µg/mL.

`C/C(=C(/OCCCOc1ccc(C)cc1)c1ccc(F)cc1F)n1cncn1.O=[N+]([O-])O` was tested. Which MIC80 did it give?
Its MIC80 is 2.5 µg/mL.
